hK5 inh – blocks human kallikrein 5 protease activity; actives 0.59% (n = 210,000); AID 873; inhibition, % at 5 µM; recombinant hK5, fluorogenic AMC substrate cleavage; Q9Y337;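 active means inhibition of 40% or more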
Target sequence (Q9Y337 67-293 limits assumed): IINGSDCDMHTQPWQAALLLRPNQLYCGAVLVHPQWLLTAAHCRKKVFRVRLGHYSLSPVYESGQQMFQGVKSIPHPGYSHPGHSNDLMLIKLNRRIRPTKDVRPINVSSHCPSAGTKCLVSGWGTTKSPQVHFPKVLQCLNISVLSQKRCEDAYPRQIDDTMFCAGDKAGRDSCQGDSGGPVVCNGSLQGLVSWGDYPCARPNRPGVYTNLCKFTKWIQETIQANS
FXIa inh 1536 – factor XIa (human) inhibition | AID 798 | inhibition, % at 5 µM | purified FXIa, Boc-Glu-Ala-Arg-AMC fluorogenic substrate | P03951 | actives 0.14% (n = 220,000);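 active means inhibition of at least 40%; inactive means inhibition below 40%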;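 further: fluorescence of freed AMC excited at 355 nm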
FXIIa inh – blocks human coagulation factor XIIa protease activity; actives 0.3% (n = 220,000); P00748; purified FXIIa, Boc-QGR-AMC fluorogenic substrate, 2 h; inhibition, % at 5 µM; in the data active means inhibition above about 40%
Furin inhibitor – blocks human furin protease activity; P09958; purified furin, fluorogenic substrate cleavage; inhibition, % at 20 µM or 30 µM; actives 0.061% (n = 220,000); in the data active means inhibition above about 25%
Calpain2 inh – calpain II (pig) inhibition. inhibition, % at 16 µM. actives 0.37% (n = 220,000). purified calpain II, fluorogenic peptide substrate, 30 min;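 active means inhibition above about 50%, limit read from the data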
Thrombin inh – thrombin (human) inhibition | P00734 | alpha-thrombin, Boc-VPR-AMC fluorogenic substrate cleavage | inhibition, % at 5 µM | actives 0.26% (n = 220,000) | AID 1046;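 active means inhibition at or above 40%; inactive means inhibition below 40%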
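System: human alpha-thrombin protein; Compound dosing: one concentration per compound, 5 µM, with 0.2% DMSO; Timing: reaction at room temperature; Technique: AMC fluorescence, 355/460 nm; Controls: enzyme without compound as high, wells lacking enzyme as low.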
A number is an active result; i = inactive; nt = no result shown; ! = not confirmed by another sample. An excerpt weighted towards active compounds, which were near 1.4% of everything screened.

SMILES | hK5 inh | FXIa inh 1536 | FXIIa inh | Furin inhibitor | Calpain2 inh | Thrombin inh
CCOc1ccc(Br)cc1-c1noc(-c2cccs2)n1 | 48 | i | i | i | i | i
Cc1c(NC(=O)c2ccc(Cl)c(S(=O)(=O)N3CCOCC3)c2)c(=O)n(-c2ccccc2)n1C | i | i | i | 30 | i | i
CSc1nc(N)nc(SCC(=O)c2ccc(C)cc2)c1C#N | i | i | i | i | i | i
COc1cc(/C=N/n2cnnc2)ccc1OC(=O)c1cccnc1 | i | i | 42.3 | i | i | i
O=C1CSC(c2cn(-c3ccccc3)nc2-c2cc3ccccc3oc2=O)N1Cc1ccco1 (stereo unspecified) | 153 | i | i | i | i | i
CC(=O)OCC1(C)CN(c2ccccc2)N(C(C)=O)C1=O (stereo unspecified) | i | i | i | i | i | i
COc1ccc(CCNC(=O)C2CCCN(S(C)(=O)=O)C2)cc1OC (stereo unspecified) | i | i | i | i | i | i
COc1ccccc1NS(=O)(=O)c1cc(NC(=O)Nc2ccccc2)ccc1N1CCCCC1 | 52.8 | i | i | i | i | i
Cc1ccc(NS(=O)(=O)c2ccc(Cl)c(C(=O)O)c2)cc1S(=O)(=O)N1CCOCC1 | i | i | i | i | i | i
Cc1cc(OC(=O)c2ccc(Cl)cc2Cl)nc(C)n1 | i | i | 45 | i | i | i
O=C(NC(Cc1c[nH]c2ccccc12)c1nnc2n1CCCCC2)c1ccccc1Cl (stereo unspecified) | i | i | i | i | i | i
O=C(CSc1c[nH]c2ccccc12)N1CCCc2ccccc21 | i | i | i | i | i | i
N/C(=N\OC(=O)c1cccc(Cn2cc(C(F)(F)F)ccc2=O)c1)c1ccc(Cl)cc1 | 52 | i | i | i | i | i
Cc1ccc(C(=O)Oc2ccccc2N2C(=O)C3CCCCC3C2=O)cc1 (stereo unspecified) | i | i | i | i | i | i
Cc1c(C(=O)N2CCC(C(N)=O)CC2)sc(N)c1C#N | 106.9 | i | i | i | i | 104.0
CCOc1ccc(OCC)c(NC(=O)C2CCCN(S(=O)(=O)c3cnc[nH]3)C2)c1 (stereo unspecified) | i | i | i | i | i | 40.3
OCc1c(Cl)nc2ccccn12 | i | i | i | i | i | i
CCOC(=O)CNC(=O)Cn1cnc2c(nnn2-c2cccc(Cl)c2)c1=O | i | i | 43.4 | i | i | i
CN(C)c1ccnc(Oc2ccc(C(C)(C)C)cc2)c1C#N | i | i | i | i | 59 | i
O=C(CSc1nc2nc(-c3cccs3)cc(C(F)(F)F)c2c(=O)[nH]1)NCc1ccco1 | i | i | i | i | i | i
CC(C)c1ccc(NC(=S)Nc2ccc3cn[nH]c3c2)cc1 | i | i | i | i | i | 41.8
COc1cc(/C=C(/NC(=O)c2ccccc2)C(=O)N2CCN(C)CC2)c([N+](=O)[O-])cc1OC | 40 | i | i | i | i | i
O=c1[nH]nc(Cc2ccc(Cl)cc2)c2ccccc12 | 54 | i | i | i | i | i
Cc1ccc(S(=O)(=O)N2CCN(Cc3ccccc3C(F)(F)F)CC2)cc1 | i | i | i | i | i | i
Cc1ccc([N+](=O)[O-])c(C)[n+]1C | i | i | i | i | i | i
SMILES | hK5 inh | FXIa inh 1536 | FXIIa inh | Furin inhibitor | Calpain2 inh | Thrombin inh
Cc1nnc(NC(=O)CSc2ncc(-c3ccccc3)[nH]2)s1 | i | i | i | i | i | i
CCC12CN3CC(CC)(CN(C1)C3c1ccc([N+](=O)[O-])o1)C2=O (stereo unspecified) | i | i | i | i | i | i
CSc1n[nH]c(NCc2ccc(C)cc2)n1 | i | i | i | 27 | i | i
COc1cc(/C=C2/SC(=O)NC2=O)ccc1Oc1ccc([N+](=O)[O-])cc1[N+](=O)[O-] | i | i | i | i | 63 | i
O=C(c1cccc([N+](=O)[O-])c1)n1nc(-c2ccccc2)nc1NCc1ccccc1 | i | i | i | i | i | 67
COc1ccc(Nc2oc(COc3ccc(Cl)cc3)nc2C#N)cc1 | i | i | i | i | i | i
CC(C)COc1ccc(CNC(=S)N/N=C/c2ccc([N+](=O)[O-])cc2)cc1 | i | i | i | i | i | i
CCN1CCN(c2cc(C(C)C)nc3c(-c4ccccc4)c(C)nn23)CC1 | i | i | i | i | i | i
Cc1noc(C)c1COc1ccc(C(=O)OCc2nnc(-c3ccc(Cl)cc3)o2)cc1 | i | i | i | i | 51 | i
CCN(CC)S(=O)(=O)c1ccc(N2CCOCC2)c(NC(=O)c2ccc(C#N)cc2)c1 | i | i | i | i | i | i
NC(=O)C1(N2CCCCC2)CCN(Cc2ccc(Br)cc2)CC1 | i | i | i | i | i | i
O=C(Oc1ccc2ccc(=O)oc2c1)c1cccs1 | i | 50.6 | 61.7 | i | i | i
O=[N+]([O-])c1cc(C(F)(F)F)ccc1NCCNC(=S)Nc1ccc(Cl)cc1 | i | i | i | i | 51.7 | i
CCCOc1ccc(CCC(=O)O)cc1 | i | i | i | i | i | i
Cc1[nH]n(-c2ncc(-c3ccc(Cl)cc3)s2)c(=O)c1C(c1ccc(Cl)cc1)C(C#N)C#N (stereo unspecified) | i | i | i | i | i | i
CCc1cccc(Oc2nn[nH]n2)c1 | 77 | i | i | i | i | i
CC(C)Cn1c(-c2ccccc2)nc2ccccc2c1=O | i | i | 42 | i | i | i
CCOC(=O)c1c(-c2ccc(C)cc2)csc1NC(=O)CCN1CCOCC1 | i | i | i | i | i | 42.3
CC(Oc1ccc(Cl)cc1Cl)c1nc(-c2ccc(NC(=O)c3ccco3)cc2)no1 (stereo unspecified) | i | i | i | i | i | i
CCNc1nc(NC(C)(C)C)nc(N2CCCCC2)n1 | i | i | i | i | i | i
CN(C)c1ccc(/C=N/NC(=O)CCCCCNC(=O)c2ccccc2)cc1 | 80 | i | i | i | i | i
CC(C)(C)C1CCc2sc(C(=O)NNC(=O)CCl)cc2C1 (stereo unspecified) | i | i | i | i | 66 | i
COc1ccc(NC(=O)Nc2ccc(C)cc2OC(F)F)cc1OC | i | i | i | i | 53 | i
Cc1cc(NC(=O)CCC(=O)N(Cc2cccs2)C(C(=O)NC2CCCC2)c2cccnc2)no1 (stereo unspecified) | i | i | i | i | i | i
CC(=O)C1=C(c2ccccc2)NC(=O)NC1c1ccccc1OCC(=O)Nc1ccccc1 (stereo unspecified) | i | i | i | i | i | i
COc1ccc(Nc2c(-c3ccc(C)cc3)nc3cnccn23)cc1 | i | i | i | i | 75 | i
O=C(COc1ccccc1)N1CCN=C1SCc1ccccc1F | i | i | i | i | i | i
O=[N+]([O-])c1ccc(NCc2ccc(Cl)cc2)nc1 | i | i | i | i | 80 | i
CC(C)(C)C1=CC=C(C(C)(C)C)C(=O)C1=O | i | i | i | i | i | i
